Data set [1] is described as follows: Half life in anesthetized C57BL/6J mouse brain at 5 mg/kg, ip administered as single dose measured upto 240 mins by LC-MS/MS analysis. It is filed as ADME, organism-based. In outline: (§1)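 Male and female mice (C57BL/6J or C57BL/6J x 129 F1), postnatal days 21-28, single i.p. injection at 10 mL/kg in vegetable oil or ethanol–Tween 80–saline (1:1:18). Blood taken by cardiac puncture under isoflurane at time points 15–240 min. Plasma and PBS brain homogenate extracted with ice-cold acetonitrile, diazepam internal standard, quantified by LC-MS/MS. Mean concentrations per time point (n = 3-5); noncompartmental analysis.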

Data set [2] is described as follows: Dissociation constant, pKa of compound. It is filed as physicochemical.
Data set [3] can be described thus: Drug metabolism in brain of anesthetized C57BL/6J mouse assessed as decrease in decarboxylation of parent compound at 5 mg/kg, ip by LC-MS/MS analysis. It counts as ADME, organism-based. The note with it: in vivo. An outline of the steps: (§2)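 Mice aged 21-28 days postnatal received one i.p. dose (10 mL/kg), and plasma and brain were sampled at 15–240 min. Decarboxylated neutral cannabinoids were measured by LC-MS/MS against known standards, alongside the parent acid.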

Data set [4] is described as follows: Cmax in anesthetized C57BL/6J mouse plasma at 5 mg/kg, ip administered as single dose measured upto 240 mins by LC-MS/MS analysis. It is filed as ADME, organism-based. The arrangement: dose 5 mg/kg, route intraperitoneal. An outline of the steps:
as §1

Data set [5] is described as follows: Ratio of drug level in anesthetized C57BL/6J mouse brain to plasma at 5 mg/kg, ip administered as single dose measured upto 240 mins by LC-MS/MS analysis. The note with it: read-out: BPR. It is filed as ADME, organism-based. An outline of the steps: as §1
Data set [6] in a line: AUC in anesthetized C57BL/6J mouse plasma at 5 mg/kg, ip administered as single dose measured upto 240 mins by LC-MS/MS analysis. It is filed as ADME, organism-based. The arrangement: dose 5 mg/kg, time < 4 hr, route intraperitoneal. An outline of the steps: as §1
Data set [7] in a line: Tmax in anesthetized C57BL/6J mouse brain at 5 mg/kg, ip administered as single dose measured upto 240 mins by LC-MS/MS analysis. It counts as ADME, organism-based. An outline of the steps: as §1
A short description of data set [8]: AUC in anesthetized C57BL/6J mouse brain at 5 mg/kg, ip administered as single dose measured upto 240 mins by LC-MS/MS analysis. It counts as ADME, organism-based. The arrangement: time < 4 hr, dose 5 mg/kg, route intraperitoneal. In outline:
as §1

A short description of data set [9]: Drug metabolism in plasma of anesthetized C57BL/6J mouse assessed as decrease in decarboxylation of parent compound at 5 mg/kg, ip by LC-MS/MS analysis. The note with it: in vivo. It is filed as ADME, organism-based. An outline of the steps:
as §2

Data set [10] can be described thus: Tmax in anesthetized C57BL/6J mouse plasma at 5 mg/kg, ip administered as single dose measured upto 240 mins by LC-MS/MS analysis. It counts as ADME, organism-based. An outline of the steps: as §1
A short description of data set [11]: Cmax in anesthetized C57BL/6J mouse brain at 5 mg/kg, ip administered as single dose measured upto 240 mins by LC-MS/MS analysis. It counts as ADME, organism-based. The arrangement: dose 5 mg/kg, route intraperitoneal. The note with it: C57BL/6J, brain, read-out: Cmax. An outline of the steps: as §1
Data set [12] is described as follows: Half life in anesthetized C57BL/6J mouse plasma at 5 mg/kg, ip administered as single dose measured upto 240 mins by LC-MS/MS analysis. It counts as ADME, organism-based. In outline: as §1
Data set [13] can be described thus: Partition coefficient, log P of compound. It counts as physicochemical. The note with it: octanol/water.
Data set [14] in a line: Drug uptake in plasma of anesthetized C57BL/6J mouse at 10 mg/kg, ip by LC-MS/MS analysis. It is filed as ADME, organism-based. As to conditions: in vivo. An outline of the steps: as §2
Data set [15] is described as follows: Drug metabolism in brain of anesthetized C57BL/6J mouse at 10 mg/kg, ip by LC-MS/MS analysis. It counts as ADME, organism-based. As to conditions: in vivo. In outline: as §2
Data set [16] in a line: Ratio of drug level in anesthetized C57BL/6J mouse brain to plasma at 10 mg/kg, ip administered as single dose measured upto 240 mins by LC-MS/MS analysis. It is filed as ADME, organism-based. As to conditions: read-out: BPR. In outline:
as §1

Data set [17] is described as follows: Cmax in anesthetized C57BL/6J mouse plasma at 10 mg/kg, ip administered as single dose measured upto 240 mins by LC-MS/MS analysis. It is filed as ADME, organism-based. The arrangement: dose 10 mg/kg, route intraperitoneal. In outline:
as §1

Data set [18] can be described thus: Cmax in anesthetized C57BL/6J mouse brain at 10 mg/kg, ip administered as single dose measured upto 240 mins by LC-MS/MS analysis. It counts as ADME, organism-based. On the set-up: dose 10 mg/kg, route intraperitoneal. As to conditions: in vivo, 4 h. In outline: as §1
Data set [19] can be described thus: Drug uptake in plasma of anesthetized C57BL/6J mouse assessed as purity of compound at 10 mg/kg, ip by LC-MS/MS analysis. It counts as ADME, organism-based. As to conditions: in vivo. An outline of the steps: as §2
Data set [20] in a line: Half life in anesthetized C57BL/6J mouse brain at 10 mg/kg, ip administered as single dose measured upto 240 mins by LC-MS/MS analysis. It is filed as ADME, organism-based. An outline of the steps:
as §1

Data set [21] in a line: Tmax in anesthetized C57BL/6J mouse plasma at 10 mg/kg, ip administered as single dose measured upto 240 mins by LC-MS/MS analysis. It is filed as ADME, organism-based. In outline:
as §1

Data set [22] can be described thus: Tmax in anesthetized C57BL/6J mouse brain at 10 mg/kg, ip administered as single dose measured upto 240 mins by LC-MS/MS analysis. It counts as ADME, organism-based. In outline:
as §1

A short description of data set [23]: Half life in anesthetized C57BL/6J mouse plasma at 10 mg/kg, ip administered as single dose measured upto 240 mins by LC-MS/MS analysis. It counts as ADME, organism-based. In outline:
as §1

Data set [24] is described as follows: AUC in anesthetized C57BL/6J mouse plasma at 10 mg/kg, ip administered as single dose measured upto 240 mins by LC-MS/MS analysis. It counts as ADME, organism-based. On the set-up: time < 4 hr, dose 10 mg/kg, route intraperitoneal. In outline: as §1
A short description of data set [25]: AUC in anesthetized C57BL/6J mouse brain at 10 mg/kg, ip administered as single dose measured upto 240 mins by LC-MS/MS analysis. It counts as ADME, organism-based. On the set-up: dose 10 mg/kg, time < 4 hr, route intraperitoneal. The note with it: in vivo, 4 h. An outline of the steps: as §1
Data set [26] in a line: Drug metabolism in plasma of anesthetized C57BL/6J mouse assessed as decrease in decarboxylation of parent compound at 10 mg/kg, ip by LC-MS/MS analysis. It is filed as ADME, organism-based. As to conditions: in vivo. An outline of the steps:
as §2

Data set [27] is described as follows: Drug metabolism in brain of anesthetized C57BL/6J mouse assessed as decrease in decarboxylation of parent compound at 10 mg/kg, ip by LC-MS/MS analysis. It is filed as ADME, organism-based. As to conditions: in vivo. In outline:
as §2

Consider three compounds from ChEMBL document CHEMBL4414643, “Pharmacokinetics of Phytocannabinoid Acids and Anticonvulsant Effect of Cannabidiolic Acid in a Mouse Model of Dravet Syndrome” (J Nat Prod, 2019).

As usually defined, the half-life is the time in which the quantity being followed falls by half. High values mean slow decline, low ones rapid decline. Broadly, the pKa is the pH at which an ionisable group is half protonated. One may read the Tmax as the time at which the peak concentration occurs. One may read the logP as the decadic logarithm of the partition coefficient of the neutral form, usually between octanol and water. Low readings indicate a more hydrophilic compound, high ones a more lipophilic compound. `C=C(C)[C@@H]1CCC(C)=C[C@H]1c1c(O)cc(CCC)c(C(=O)O)c1O`: the results for the half-life in data set [1] and in data set [12] were 19 min and 49 min, respectively. In data set [2], this compound had a pKa of 2.91. Besides, the Drug metabolism result in data set [3] and in data set [9] was “Metabolite_Notdetected” each time. Besides, the Cmax in [4] is 21000 ng/mL; in data set [11] it was 800 ng/mL. Also, the Kp at 4 h in data set [5] was determined as 0.02. Also, the AUC at 4 h was 24800 ng·h/mL in data set [6] and 550 ng·h/mL in data set [8]. The Tmax is 30 min in [7] and 15 min in [10]. The log partition coefficient (logP) in data set [13] is 5.94.
In turn, `CCCc1cc(O)c(C/C=C(\C)CCC=C(C)C)c(O)c1C(=O)O` registered a pKa in data set [2] of 2.92. The Drug uptake in [14] is recorded as 0.2%; in [19], 97%. The Drug metabolism entry in [15] is recorded as “Metabolite_Notdetected”. Also, in data set [16], the Kp at 4 h stood at 0.04. Moreover, the Cmax in data set [17] stood at 34400 ng/mL; in data set [18], 3.8 ng/mg. Moreover, the half-life came out at 29 min in data set [20] and 204 min in data set [23]. Besides, the Tmax in [21] is 15 min; in data set [22] it was 90 min. The same compound had an AUC at 4 h in [24] of 199000 ng·h/mL. In data set [13], this compound gave a logP of 6.46.
Compound `CCCCCc1cc(O)c(C/C=C(\C)CCC=C(C)C)c(O)c1C(=O)O` [CANNABIGEROLIC ACID] came in with a pKa in [2] of 2.92. The compound further yielded an AUC in data set [25] of 94 µg·min/g. In data set [16], the Kp at 4 h is 0.02. Further, the Cmax is 63500 ng/mL in data set [17] and 2.3 ng/mg in data set [18]. For the same compound, the half-life came out at 31 min in data set [20] and 62 min in data set [23]. The Drug metabolism result in data set [26] and in data set [27] was “Metabolite_Notdetected” in each case. In addition, the time of peak concentration (Tmax) is 45 min in [21] and 30 min in data set [22]. The same compound showed an AUC at 4 h in data set [24] of 99300 ng·h/mL. This compound also displayed a logP in data set [13] of 7.35.
